Values after ≈ are worked out from the molar mass of the structure shown. Values joined by “and” are separate entries in the source; they are usually repeats but may differ in a detail not shown here. Equal values may be shown once. Read-outs that look alike come from different tables or passages of the source.
Columns and labels:
[1] = Determination of the binding constant; format: physicochemical; settings: for k complex / k complex (M^−1): 1:1 complex with HP‐β‐CD, source Internal data
[2] = 1:1 complex with HP‐β‐CD; cited from earlier work
[3] = Itraconazole clinical DDI study, fenebrutinib PK in healthy subjects; format: in vivo, human
Outline: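 Single oral 100 mg test-compound dose on Day 1; after a 3-day washout, inhibitor 200 mg oral solution once daily Days 4–9, with co-dosed 100 mg test compound Day 10 and one more inhibitor dose Day 11. Overnight fast, 240 mL water, food withheld 4 h post-dose. Plasma sampled predose to 48 h on Days 1 and 10. Mixed-model least-squares means, 90% CI of difference.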

[4] = Determination of the binding constant; format: physicochemical; settings: aqueous, 48 hours, ambient
Outline: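 Excess test compound was added to sealed glass vials of aqueous α-cyclodextrin or HP-β-CD at several concentrations. Vials were shaken 48 h at ambient conditions to equilibrate, then centrifuge-filtered to remove solids. Dissolved compound was quantified by HPLC with diode array detection. k_complex = [complex]/([intrinsic solubility]·[free cyclodextrin]).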

MDCK cell monolayer = experiment: Permeability across an MDCK cell monolayer; format: in vitro ADME, canine; settings: HP‐β‐CD:fenebrutinib molar ratio 1.56 (266 mg HP‐β‐CD)
Outline: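 MDCK cells with canine Mdr1 knocked out by CRISPR-Cas9 were grown 5 days on 1 µm pore polyester inserts. Monolayers were equilibrated 20 min at 37°C in HBSS with 10 mM Hepes, pH 7.4. Donor held 20 µM test compound, 50 µM lucifer yellow and 0–20% w/v HP-β-CD. Apical-to-basolateral receivers were sampled at 30, 60 and 90 min. Quantitation was by LC-MS/MS; Papp = (dQ/dt)/(A·C0).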

[5] = Pharmacokinetic study in pentagastrin‐pretreated dogs with or without HP‐β‐CD; format: in vivo, dog; settings: for AUC 0‐∞ / Fenebrutinib recovered in feces / Cmax / Tmax: 100 mg tablets; for Cmax / Tmax: male, beagle, dog, plasma, po, 100 mg
Outline: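 Fasted male beagles got intramuscular pentagastrin at 6 µg/kg about 30 min before dosing. They then had oral gavage of pH 2 water (control) or HP-β-CD in pH 2 water (0.8, 2 or 8 g total), each plus water to 250 mL, followed by two 50 mg tablets (n = 4/group). Plasma was sampled 5 min–24 h and assayed by LC-MS/MS (LLOQ 1.02 ng/mL). Cumulative fecal recovery was measured. Groups were compared by one-way ANOVA with Bonferroni's test.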

GastroPlus human model = settings: for clearance: both, human, plasma, oral
[6] = Physiochemical properties used for fenebrutinib
[7] = both, human, plasma, po, 100 mg
[8] = two‐compartment model fit to control group
[9] = dog model, from intravenous PK data

## CCn1cc(C(=O)O)c(=O)c2cc(F)c(N3CCNCC3)cc21 [Norfloxacin]
[1]
  k complex: 5 M⁻¹

## C[C@H]1O[C@@H](O[C@H]2[C@@H](O)C[C@H](O[C@H]3[C@@H](O)C[C@H](O[C@H]4CC[C@@]5(C)[C@H](CC[C@@H]6[C@@H]5C[C@@H](O)[C@]5(C)[C@@H](C7=CC(=O)OC7)CC[C@]65O)C4)O[C@@H]3C)O[C@@H]2C)C[C@H](O)[C@@H]1O [Digoxin]
[2]
  k complex (M^−1): 6,800 M^−1

## CC(=O)Nc1nnc(S(N)(=O)=O)s1 [Acetazolamide]
[2]
  k complex: 85 M⁻¹

## CC/C(=C(/CC)c1ccc(O)cc1)c1ccc(O)cc1 [Diethylstilbestrol]
[2]
  k complex (M^−1): 59,200 M^−1

## C[C@]12C=CC(=O)C=C1CC[C@@H]1[C@@H]2[C@@H](O)C[C@@]2(C)[C@H]1CC[C@]2(O)C(=O)CO [Prednisolone]
[2]
  k complex: 958 M⁻¹

## Clc1ccc(COC(Cn2ccnc2)c2ccc(Cl)cc2Cl)cc1 (stereo not drawn) [Econazole]
[2]
  k complex: 180 M⁻¹

## C[C@]12CCC(=O)C=C1CC[C@@H]1[C@@H]2[C@@H](O)C[C@@]2(C)[C@H]1CC[C@]2(O)C(=O)CO [Hydrocortisone]
[2]
  k complex (M^−1): 1,900 M^−1

## C[C@]12CC[C@@H]3c4ccc(O)cc4CC[C@H]3[C@@H]1CC[C@@H]2O [Estradiol]
[2]
  k complex (M^−1): 38,600 M^−1

## COc1ccc2cc([C@H](C)C(=O)O)ccc2c1 [Naproxen]
[2]
  k complex: 780 M⁻¹

## CS(=O)(=O)c1ccc(C2=C(c3ccccc3)C(=O)OC2)cc1 [Rofecoxib]
[1]
  k complex: 190 M⁻¹

## Nc1ccc(S(=O)(=O)Nc2nccs2)cc1 [Sulfathiazole]
[1]
  k complex: 450 M⁻¹

## CN1C(=O)CN=C(c2ccccc2)c2cc(Cl)ccc21 [Diazepam]
[2]
  k complex: 184 M⁻¹

## Clc1ccc(COC(Cn2ccnc2)c2ccc(Cl)cc2Cl)c(Cl)c1 (stereo not drawn) [Miconazole]
[2]
  k complex: 260 M⁻¹

## CC[C@@]1(O)C(=O)OCc2c1cc1n(c2=O)Cc2cc3ccccc3nc2-1 [Camptothecin]
[2]
  k complex: 184 M⁻¹

## Cc1cc(NS(=O)(=O)c2ccc(N)cc2)no1 [Sulfamethoxazole]
[2]
  k complex: 360 M⁻¹

## C[C@H]1CN(C2COC2)CCN1c1ccc(Nc2cc(-c3ccnc(N4CCn5c(cc6c5CC(C)(C)C6)C4=O)c3CO)cn(C)c2=O)nc1 [Fenebrutinib]
[3]; 100 mg fenebrutinib oral alone, healthy subjects
  AUC0–24h: 1.11 ± 0.359 µg/h/mL
[3]; 100 mg fenebrutinib with 200 mg itraconazole oral solution (steady state)
  AUC0–24h: 2.45 ± 0.588 µg/h/mL
[3]; [7]
  Cmax: 221 ± 82.5 ng/mL
  Tmax: 1.56 ± 0.629 h
  half-life: 8.26 ± 2.33 h
[1]
  k complex (M^−1): 200,000 M^−1
[1]; aqueous, 48 hours, ambient
  k complex with HP‐β‐CD: 2 × 10^5 M^−1 and ~ 2 × 10^5 M^−1
[4]
  k complex with α‐CD: 4,000 M^−1
MDCK cell monolayer
  reduction in P app: ~2 fold
[5]; HP‐β‐CD 0 g
  AUC 0‐∞: 28.9 ± 6.98 µg/h/mL
  Fenebrutinib recovered in feces: 3.48 ± 0.681 mg
  Cmax: 3940 ± 225 ng/mL
  Tmax: 0.875 ± 0.25 h
[5]; HP‐β‐CD 0.8 g
  AUC 0‐∞: 17.4 ± 6.92 µg/h/mL
  Fenebrutinib recovered in feces: 11.2 ± 2.39 mg
  increase of recovery in feces vs control: ~3 fold
  Cmax: 2090 ± 243 ng/mL
  Tmax: 1.38 ± 1.11 h
[5]; HP‐β‐CD 2 g
  AUC 0‐∞: 8.38 ± 1.94 µg/h/mL
  Fenebrutinib recovered in feces: 15.6 ± 8.99 mg
  AUC decrease vs control: ~3.5 fold
  Cmax decrease vs control: ~3.5 fold
  increase of recovery in feces vs control: ~4.5 fold
  Cmax: 1110 ± 142 ng/mL
  Tmax: 2 ± 1.15 h
[5]; HP‐β‐CD 8 g
  AUC 0‐∞: 4.46 ± 2.07 µg/h/mL
  Fenebrutinib recovered in feces: 22.7 ± 7.76 mg
  AUC decrease vs control: about 7 fold
  increase of recovery in feces vs control: about 6.5 fold
  Cmax: 447 ± 204 ng/mL
  Tmax: 3 h
GastroPlus human model
  clearance: 19.2 mL/min/kg
GastroPlus human model; 100 mg
  clearance: 35 mL/min/kg
GastroPlus human model; residual method on elimination phases
  reduction of systemic clearance in the presence of itraconazole: approximately 45%
GastroPlus human model; [8]
  transfer rate constant from the central to peripheral compartment: 0.5 h⁻¹
  transfer rate constant from the peripheral to central compartment: 0.19 h⁻¹
GastroPlus dog model; [9]
  transfer rate constant from the central to peripheral compartment: 0.08 h⁻¹
  transfer rate constant from the peripheral to central compartment: 0.2 h⁻¹
GastroPlus dog model; dog, plasma, iv
  clearance: 6 mL/min/kg
[6]
  particle size distribution median diameter (D50): 12 µm
[6]; pH 2.3
  solubility: 36000 µg/mL (≈ 54200 µM)
[6]; pH 6.5, fassif
  solubility: 9 µg/mL (≈ 13.5 µM)
[6]; pH 7.8, aqueous buffer
  solubility: 0.1 µg/mL (≈ 0.15 µM)

## Cc1nnc2n1-c1ccc(Cl)cc1C(c1ccccc1Cl)=NC2 [Triazolam]
[2]
  k complex: 200 M⁻¹

## Cc1nnc2n1-c1ccc(Cl)cc1C(c1ccccc1)=NC2 [Alprazolam]
[2]
  k complex: 250 M⁻¹

## O=C(O)c1cc(-c2ccc(F)cc2F)ccc1O [Diflunisal]
[1]
  k complex (M^−1): 1,600 M^−1

## CN1C(=O)CN=C(c2ccccc2F)c2cc([N+](=O)[O-])ccc21 [Flunitrazepam]
[2]
  k complex (M^−1): 1,100 M^−1

## Cc1ccc(-c2cc(C(F)(F)F)nn2-c2ccc(S(N)(=O)=O)cc2)cc1 [Celecoxib]
[1]
  k complex (M^−1): 3,000 M^−1

Source: paper PMC7689742 (Clinical Pharmacology and Therapeutics, 2020)
